Test results: ChEMBL document CHEMBL1126074, “(+-)-carbocyclic 5'-nor-2'-deoxyguanosine and related purine derivatives: synthesis and antiviral properties” (1992)
Values after ≈ are worked out from the molar mass of the structure shown.

Columns and labels:
Type in all cases: functional
[1] = Concentration required to cause a microscopically detectable alteration of normal ESM cell morphology.; conditions: Homo sapiens
[2] = Concentration required to reduce HSV-1 thymidine kinase deficient (TK-)(VMW 1837) induced cytopathogenicity in by 50% ESM(embryonic skin muscle) cell cultures.; conditions: Homo sapiens
Summary of the method: (§1)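 Embryonic skin muscle (ESM) cell cultures were infected at a virus input of 100 CCID50, where 1 CCID50 is the infective dose for 50% of cultures. Endpoint: concentration reducing virus-induced cytopathogenicity by 50%.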

[3] = Concentration required to reduce HSV-1(KOS) induced cytopathogenicity by 50% in ESM(embryonic skin muscle) cell cultures.; conditions: Homo sapiens; summary of the method: as §1
[4] = Concentration required to reduce HSV-2(G) induced cytopathogenicity by 50% in ESM(embryonic skin muscle) cell cultures.; conditions: Homo sapiens; summary of the method: as §1
[5] = Concentration required to reduce vaccinia virus(VV) induced cytopathogenicity by 50% in ESM(embryonic skin muscle) cell cultures.; conditions: Homo sapiens; summary of the method: as §1
[6] = Concentration required to reduce vesicular stomatitis virus(VSV) induced cytopathogenicity by 50% in ESM(embryonic skin muscle) cell cultures.; conditions: Homo sapiens; summary of the method: as §1
HEL [7] = test: Concentration required to reduce human embryonic lung (HEL) cell growth by 50%.; conditions: read-out: MCC
HEL [8] = test: Concentration required to reduce CMV(AD-169) plaque formation by 50% in human embryonic lung (HEL) cell cultures.
Summary of the method: (§2)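 Human embryonic lung (HEL) cell cultures were infected with 20 or 100 plaque forming units of CMV, as specified per column. Endpoint: concentration reducing plaque formation by 50%.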

HEL [9] = test: Concentration required to reduce CMV(Davis) plaque formation by 50% at 20 plaque forming units(PFU) in human embryonic lung (HEL) cell cultures.; summary of the method: as §2
HEL [10] = test: Concentration required to reduce CMV (Davis) plaque formation by 50% at 100 plaque forming units(PFU) in human embryonic lung (HEL) cell cultures.; summary of the method: as §2
HEL [11] = test: Concentration required to reduce VZV-07/1-TK- plaque formation by 50% in human embryonic lung (HEL) cell cultures.
HEL [12] = test: Concentration required to reduce varicella zoster virus(VZV)OKA plaque formation by 50% at 20 plaque forming units(PFU) in human embryonic lung (HEL) cell cultures.
HEL [13] = test: Concentration required to reduce varicella zoster virus (VZV)YS-TK-PFU plaque formation by 50% in human embryonic lung (HEL) cell cultures.
[14] = Concentration required to reduce HSV-1 thymidine kinase deficient (TK-)(B2006) induced cytopathogenicity by 50% in ESM(embryonic skin muscle) cell cultures.; conditions: Homo sapiens; summary of the method: as §1
HEL [15] = test: Concentration required to reduce VZV-YS/R-TK- plaque formation by 50% in human embryonic lung (HEL) cell cultures.

SMILES | MCC [1] | MIC [2] | MIC [3] | MIC [4] | MIC [5] | MIC [6] | CC50 (50% cell growth inhibitory concentration) (HEL [7]) | MIC (HEL [8]) | MIC (HEL [9]) | MIC (HEL [10]) | MIC (HEL [11]) | MIC (HEL [12]) | MIC (HEL [13]) | MIC [14] | MIC (HEL [15])
Nc1ncnc2c1ncn2[C@H]1C[C@@H](O)[C@@H](O)C1 | > 400 µg/mL | 100 µg/mL (≈ 425 µM) | > 200 µg/mL | > 200 µg/mL | > 100 µg/mL | > 200 µg/mL | 110 µg/mL (≈ 468 µM) | 200 µg/mL (≈ 850 µM) | 200 µg/mL (≈ 850 µM) | 200 µg/mL (≈ 850 µM) | 24 µg/mL (≈ 102 µM) | 24 µg/mL (≈ 102 µM) | 25 µg/mL (≈ 106 µM) | 70 µg/mL (≈ 298 µM) | 47 µg/mL (≈ 200 µM)
Nc1nc(O)c2ncn([C@H]3C[C@@H](O)[C@@H](O)C3)c2n1 | > 400 µg/mL | 150 µg/mL (≈ 597 µM) | 300 µg/mL (≈ 1190 µM) | 300 µg/mL (≈ 1190 µM) | 300 µg/mL (≈ 1190 µM) | > 400 µg/mL | 196 µg/mL (≈ 780 µM) | 250 µg/mL (≈ 995 µM) | 270 µg/mL (≈ 1070 µM) | 250 µg/mL (≈ 995 µM) | 164 µg/mL (≈ 653 µM) | 90 µg/mL (≈ 358 µM) | 91 µg/mL (≈ 362 µM) | 300 µg/mL (≈ 1190 µM) | 192 µg/mL (≈ 764 µM)
Nc1nc(N)c2ncn([C@H]3C[C@@H](O)[C@@H](O)C3)c2n1 | > 400 µg/mL | 150 µg/mL (≈ 599 µM) | > 200 µg/mL | 200 µg/mL (≈ 799 µM) | > 150 µg/mL | > 200 µg/mL | 139 µg/mL (≈ 555 µM) | 70 µg/mL (≈ 280 µM) | 70 µg/mL (≈ 280 µM) | 70 µg/mL (≈ 280 µM) | 70 µg/mL (≈ 280 µM) | 70 µg/mL (≈ 280 µM) | 200 µg/mL (≈ 799 µM) | 100 µg/mL (≈ 400 µM) | 89 µg/mL (≈ 356 µM)
O=c1[nH]c(=O)n([C@H]2C[C@H](O)[C@@H](CO)O2)cc1/C=C/Br [BRIVUDINE] | > 400 µg/mL | 10 µg/mL (≈ 30 µM) | 0.07 µg/mL (≈ 0.21 µM) | 10 µg/mL (≈ 30 µM) | 1 µg/mL (≈ 3 µM) | > 400 µg/mL | – | – | – | – | > 10 µg/mL | 0.001 µg/mL (≈ 0.003 µM) | 0.0007 µg/mL (≈ 0.0021 µM) | 100 µg/mL (≈ 300 µM) | > 10 µg/mL
Nc1nc2c(ncn2COC(CO)CO)c(=O)[nH]1 [GANCICLOVIR] | – | – | – | – | – | – | – | – | 0.8 µg/mL (≈ 3.13 µM) | 0.3 µg/mL (≈ 1.18 µM) | – | 3 µg/mL (≈ 11.8 µM) | – | – | –
NC(=O)c1ncn([C@@H]2O[C@H](CO)[C@@H](O)[C@H]2O)n1 [RIBAVIRIN] | > 400 µg/mL | 40 µg/mL (≈ 164 µM) | > 400 µg/mL | > 400 µg/mL | 70 µg/mL (≈ 287 µM) | 150 µg/mL (≈ 614 µM) | – | – | – | – | – | – | – | 300 µg/mL (≈ 1230 µM) | –
